What is called ED50 is the midpoint of the dose-response relation. A low value points to greater potency. One may read the IC50 as the concentration that inhibits the measured activity by half. Higher therefore signals lower potency.

The values that follow come from ChEMBL document CHEMBL1124799, “1,4-bis(3-oxo-2,3-dihydropyridazin-6-yl)benzene analogues: potent phosphodiesterase inhibitors and inodilators” (1990).

The test system of assay [1] is Felis catus. In words: The dose required to cause 50% increase in the contractility and inotropic activity as dLVP/dt(max) in anesthetized cat. The assay is classed as functional. The essentials: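 Pentobarbitone-anesthetized cats (60 mg/kg ip), given pempidine 5 mg/kg and then propranolol 1 mg/kg iv plus 3–4 mg/kg sc. Cats responding to isoprenaline 0.01–0.1 μg/kg iv with less than a 100% contractility rise were rejected. Test compound given as an iv bolus, with dLVP/dt(max) as the read-out. ED50 is the dose giving a 50% rise over control, from dose-response curves, mean of ≥2 experiments. Duration was scored by the time for dLVP/dt to return to control.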

Assay [2] has as its system Felis catus. In words: ED15 is the dose producing 15% decrease in autoperfused hindquarters perfusion pressure in anesthetized cat. Format: functional. In outline:
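Anesthetized cats (either sex, 1.9–2.5 kg; pentobarbitone 60 mg/kg ip), ganglion-blocked with pempidine 5 mg/kg, then β-blocked with propranolol 1 mg/kg iv plus 3–4 mg/kg sc, heparinized 500 units/kg iv. Hindquarters autoperfused via the descending aorta. Test compound given as an iv bolus. ED15 taken as the dose lowering perfusion pressure by 15%, from dose-response curves, mean of ≥2 experiments.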

The subject of assay [3] is Phosphodiesterase 3 (Felis catus). In words: Inhibition of phosphodiesterase 3 enzyme activity by 50%.
The test system is the same in assay [4]. In words: Inhibition of Phosphodiesterase 3.

In turn, `CC1CC(=O)NN=C1c1ccc(-c2ccc(O)nn2)cc1` (configuration not stated) showed a 50% effective dose (ED50) in assay [1] of 0.02 µmol/kg. In addition, the ED15 in assay [2] amounted to 0.01 µM/kg. In assay [3], this compound had a half-maximal inhibitory concentration (IC50) of 0.07 µM.
In assay [1], `CC1CC(O)=NN=C1c1ccc(-n2ccnc2)cc1` (configuration not stated) [CI-930] registered an ED50 of 0.18 µmol/kg. Also, the ED15 in assay [2] was determined as 0.09 µM/kg.
In assay [1], `Nc1ccc(C2=NNC(=O)CC2)cc1` yielded a 50% effective dose (ED50) of 4.43 µmol/kg. In assay [2], this compound registered an ED15 of 1.4 µM/kg. For the same compound, half-maximal inhibition in assay [3] (IC50) was put at 61.7 µM.
In the same order, the values of `O=C1CCC(c2ccc(C3=NNC(=O)CC3)cc2)=NN1` are 0.55 µmol/kg, 0.12 µM/kg and 0.64 µM.
In the same order, the values of `CC1CC(=O)NN=C1c1ccc(N)cc1` (configuration not stated) are 1.7 µmol/kg, 0.5 µM/kg and 37 µM.
As for `CC1SC(=O)NN=C1c1ccc(C2=NNC(=O)SC2C)cc1` (configuration not stated), the 50% effect level in assay [1] (ED50) was put at a dose of 0.13 µmol/kg. For the same compound, the ED15 in assay [2] stood at 0.09 µM/kg. This compound also registered an IC50 in assay [4] of 0.08 µM.
In assay [1], `CC(=O)Nc1ccc(C2=NNC(=O)CC2C)cc1` (configuration not stated) showed a median effective dose (ED50) of 0.03 µmol/kg. In assay [2], this compound came in with an ED15 of 0.08 µM/kg.
With `Nc1ccc(-c2ccc(O)nn2)cc1`, the IC50 in assay [3] came to 22.8 µM.
On the same count and under the same terms, the same measure for `Oc1ccc(-c2ccc(-c3ccc(-c4ccc(O)nn4)cc3)cc2)nn1`: greater than 100 µM.
For `Oc1ccc(-c2cccc(-c3ccc(O)nn3)c2)nn1`, the ED15 in assay [2] was 3.23 µM/kg. In assay [3], this compound had a concentration for half-maximal inhibition (IC50) of 3.9 µM.
Consider `CC(=O)Nc1ccc(-c2ccc(O)nn2)cc1`, for which, in assay [3], the 50% inhibitory concentration (IC50) came out at 6.38 µM.
Consider `Oc1ccc(-c2ccc(-c3ccc(O)nn3)cc2)nn1`, for which, in assay [1], the ED50 turned out to be 0.04 µmol/kg. The compound further had an ED15 in assay [2] of 0.06 µM/kg. For the same compound, in assay [3], half-maximal inhibition (IC50) was put at 0.33 µM.
The compound `Oc1ccc(-c2ccc(-c3ccc(O)nn3)s2)nn1` came in with an ED50 in assay [1] of 0.73 µmol/kg. The compound also showed an ED15 in assay [2] of 0.38 µM/kg. In assay [3], this compound showed an IC50 of 0.49 µM.
`Cc1cc(O)nnc1-c1ccc(-c2nnc(O)cc2C)cc1` yielded a half-inhibitory concentration (IC50) in assay [3] of 37.5 µM.
Compound `CC1CC(=O)NN=C1c1ccc(C(N)=O)cc1` (configuration not stated) had a median effective dose (ED50) in assay [1] of 0.07 µmol/kg. The ED15 in assay [2] stood at 0.1 µM/kg. The same compound returned a half-maximal inhibitory concentration (IC50) in assay [3] of 2.23 µM.
With `O=C1CCC(c2ccc(-n3ccnc3)cc2)=NN1` [IMAZODAN], it took a dose of 0.64 µmol/kg to reach the 50% effect level in assay [1] (ED50). The ED15 in assay [2] worked out at 0.42 µM/kg.
For the compound `CC1CC(=O)NN=C1c1ccc(C2=NNC(=O)CC2C)cc1` (configuration not stated), the median effective dose (ED50) in assay [1] came out at 0.06 µmol/kg. For the same compound, in assay [2], the ED15 was 0.04 µM/kg. Also, the IC50 in assay [3] turned out to be 0.11 µM.
Taken in the same sequence, the figures for `CC(=O)Nc1ccc(C2=NNC(=O)CC2)cc1` were 0.19 µmol/kg, 0.2 µM/kg and 7.13 µM.
